Data on 9 compounds can be found in ChEMBL document CHEMBL1134010, “Syntheses and antifungal activities of novel 3-amido bearing pseudomycin analogues” (Bioorg Med Chem Lett, 2001).

A word on the MIC: it is the least concentration at which growth counts as inhibited. By ED50 is commonly meant the dose at which the effect has come halfway, by size or by number of responders.

Molecules are shown by their SMILES. In brackets after ≈: the same amount, converted by molar mass. Positions of bridges follow the written chain, without caps; N, C: chain ends. Non-standard residues stand in square brackets, D forms with d. Residues, ends and D or L forms follow the SMILES beside them. *: point of attachment. Tetradecanoyl(3R-OH) = CCCCCCCCCCC[C@@H](O)CC(=O)*; Asp(3S-OH) = N[C@H](C(=O)O)[C@H](O)C(=O)O; Thr(4-Cl) = N[C@H](C(=O)O)[C@H](O)CCl; aThr = C[C@H](O)[C@H](N)C(=O)O; dDab = NCC[C@@H](N)C(=O)O; NHCH2CH2NMe2 = CN(C)CCN*; Dab = NCC[C@H](N)C(=O)O; Dhb = C/C=C(\N)C(=O)O; NHcPr = C1CC1N*

In data set [1] the test system is Mus musculus. Kind of data set: Toxicity at a dose of 100 mg/kg in mice; Death. Conditions: in vivo; call rule not given here.
The subject of data set [2] is Candida albicans. Kind of data set: In vitro minimum inhibitory concentration (MIC) against Candida albicans. It is filed as functional. The method, boiled down: (§1)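 Tested against Candida albicans, Cryptococcus neoformans and Aspergillus fumigatus, with PSB as positive control. MIC is taken as the lowest drug concentration giving 90–100% inhibition of visible growth relative to drug-free controls.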

In the next data set the test system is Cryptococcus neoformans. The data set is described as follows: In vitro minimum inhibitory concentration (MIC) against Cryptococcus neoformans. It counts as functional. An outline of the steps: as §1
Another data set has as its system Aspergillus fumigatus. The data set is described as follows: In vitro minimum inhibitory concentration (MIC) against Aspergillus fumigatus. It counts as functional. An outline of the steps: as §1
The test system of data set [3] is Mus musculus. The data set is described as follows: Survival extension of the mice against Aspergillosis infection at a dose of 1 mg/kg. It counts as functional. An outline of the steps: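 Murine systemic aspergillosis model, ip. The analogue was given BID at 50, 10 and 1 mg/kg, and survival extension of infected animals was recorded.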
For data set [4], the system named is Mus musculus. Kind of data set: Toxicity at a dose of 125 mg/kg in mice; Death. To be noted: in vivo.
Data set [5] has as its system Mus musculus. The data set is described as follows: In vivo efficacy against murine systemic Cryptococosis by intraperitoneal administration. It counts as functional. Conditions: ip. An outline of the steps: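 Murine systemic cryptococcosis, ip dosing BID ×4 at 5.0, 1.25, 0.312 and 0.078 mg/kg. ED50 is the dose giving 50% survival relative to untreated infected animals.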

The test system of data set [6] is Candida albicans. Kind of data set: In vivo efficacy against murine Candidiasis dosed four times by intraperitoneal administration post-infection using Reed and Muench method. It counts as functional. Conditions: ip. The method, boiled down: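 Systemic candidiasis in mice, with PSB and amphotericin B as positive controls. Analogues were given at 20, 10 and 5 mg/kg, four doses at 0, 4, 24 and 48 post-infection. ED50 is the dose giving 50% survival relative to untreated infected animals, calculated by the Reed and Muench method.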

In data set [7] the test system is Mus musculus. Kind of data set: In vivo efficacy against murine Candidiasis dosed four times by intraperitoneal administration post-infection using Reed and Muench method; Toxic. It is filed as functional, organism-based.
In data set [8] the test system is Mus musculus. The data set is described as follows: Toxicity at a dose of 75 mg/kg in mice; Death. To be noted: in vivo.
A further data set relates to Rattus norvegicus. The data set is described as follows: Toxicity at a dose of 50 mg/kg in rats; Death. It is filed as organism-based. The arrangement: dose 50 mg/kg. Conditions: in vivo.
Data set [9] has as its system Mus musculus. The data set is described as follows: Survival extension of the mice against Aspergillosis infection at a dose of 20 mg/kg. It counts as functional.
Data set [10] deals with Mus musculus. The data set is described as follows: Compound was dosed four times to outbred, male ICR mice and signs of irritation (erythema, swelling, discoloration, necrosis and tail loss) were observed in tail irritation test; Yes. It counts as ADME, organism-based. Conditions: in vivo.

For `C/C=C1\NC(=O)[C@H]([C@H](C)O)NC(=O)[C@H](CCN)NC(=O)[C@H](CCCCN)NC(=O)[C@H](CC(=O)NC2CC2)NC(=O)[C@@H](CCN)NC(=O)[C@@H](NC(=O)C[C@H](O)CCCCCCCCCCC)COC(=O)[C@H]([C@H](O)CCl)NC(=O)[C@H]([C@H](O)C(=O)O)NC1=O` ({Tetradecanoyl(3R-OH)}-S[dDab]D(NHcPr)K[Dab][aThr][Dhb][Asp(3S-OH)][Thr(4-Cl)]; ester 1-C), the Toxicity entry in the data set with Mus musculus [1] and in the data set on Mus musculus [4] was “Death” each time. Moreover, the MIC was 0.156 µg/mL (≈ 0.125 µM) in the data set with Candida albicans [2], less than 0.01 µg/mL with Cryptococcus neoformans and 20 µg/mL (≈ 16 µM) against Aspergillus fumigatus. In addition, the Survival extension in the data set with Mus musculus [3] came out at 29%. Moreover, the figures for the ED50 in the data set with Mus musculus [5] and with Candida albicans [6] were 2.9 mg/kg and less than 5 mg/kg, respectively.

As to `C/C=C1\NC(=O)[C@H]([C@H](C)O)NC(=O)[C@H](CCN)NC(=O)[C@H](CCCCN)NC(=O)[C@H](CC(=O)NCCCCCCC)NC(=O)[C@@H](CCN)NC(=O)[C@@H](NC(=O)C[C@H](O)CCCCCCCCCCC)COC(=O)[C@H]([C@H](O)CCl)NC(=O)[C@H]([C@H](O)C(=O)O)NC1=O`, the MIC was 20 µg/mL (≈ 15.3 µM) against Candida albicans [2], 0.312 µg/mL (≈ 0.239 µM) in the data set with Cryptococcus neoformans and greater than 20 µg/mL against Aspergillus fumigatus. For the same compound, the ED50 entry with Mus musculus [7] is “Toxic”.

For `C/C=C1\NC(=O)[C@H]([C@H](C)O)NC(=O)[C@H](CCN)NC(=O)[C@H](CCCCN)NC(=O)[C@H](CC(=O)NCCC)NC(=O)[C@@H](CCN)NC(=O)[C@@H](NC(=O)C[C@H](O)CCCCCCCCCCC)COC(=O)[C@H]([C@H](O)CCl)NC(=O)[C@H]([C@H](O)C(=O)O)NC1=O`, the Toxicity result in the data set with Mus musculus [1] and in the data set with Mus musculus [4] was “Death” throughout. Also, the MIC is 1.25 µg/mL (≈ 1 µM) against Candida albicans [2], 0.078 µg/mL (≈ 0.0625 µM) against Cryptococcus neoformans and greater than 20 µg/mL against Aspergillus fumigatus. This compound had a 50% effective dose (ED50) in the data set with Candida albicans [6] of 6 mg/kg.

As to `C/C=C1\NC(=O)[C@H]([C@H](C)O)NC(=O)[C@H](CCN)NC(=O)[C@H](CCCCN)NC(=O)[C@H](CC(=O)O)NC(=O)[C@@H](CCN)NC(=O)[C@@H](NC(=O)C[C@H](O)CCCCCCCCCCC)COC(=O)[C@H]([C@H](O)CCl)NC(=O)[C@H]([C@H](O)C(=O)O)NC1=O` [PSEUDOMYCIN B] ({Tetradecanoyl(3R-OH)}-S[dDab]DK[Dab][aThr][Dhb][Asp(3S-OH)][Thr(4-Cl)]; ester 1-C), the Toxicity result in the data set on Mus musculus [1], in the data set with Mus musculus [8], in the data set on Rattus norvegicus and in the data set on Mus musculus [4] was “Death” in each case. The values for the MIC in the data set with Candida albicans [2], in the data set on Cryptococcus neoformans and against Aspergillus fumigatus were 0.625 µg/mL (≈ 0.517 µM), 0.01 µg/mL (≈ 0.00828 µM) and greater than 20 µg/mL, respectively. The same compound had an ED50 with Mus musculus [5] of 1.8 mg/kg. The Survival extension with Mus musculus [9] is on record as 46%.

In the case of `C/C=C1\NC(=O)[C@H]([C@H](C)O)NC(=O)[C@H](CCN)NC(=O)[C@H](CCCCN)NC(=O)[C@H](CC(=O)NCCN)NC(=O)[C@@H](CCN)NC(=O)[C@@H](NC(=O)C[C@H](O)CCCCCCCCCCC)COC(=O)[C@H]([C@H](O)CCl)NC(=O)[C@H]([C@H](O)C(=O)O)NC1=O`, the values for the MIC against Candida albicans [2], with Cryptococcus neoformans and against Aspergillus fumigatus were 10 µg/mL (≈ 8 µM), less than 0.01 µg/mL and 5 µg/mL (≈ 4 µM), respectively. Moreover, in the data set on Mus musculus [10], the Tail vein toxicity result is “Active”. Besides, the ED50 with Candida albicans [6] was less than 5 mg/kg.

As for `C/C=C1\NC(=O)[C@H]([C@H](C)O)NC(=O)[C@H](CCN)NC(=O)[C@H](CCCCN)NC(=O)[C@H](CC(=O)NCCCN(CC)CC)NC(=O)[C@@H](CCN)NC(=O)[C@@H](NC(=O)C[C@H](O)CCCCCCCCCCC)COC(=O)[C@H]([C@H](O)CCl)NC(=O)[C@H]([C@H](O)C(=O)O)NC1=O`, the values for the MIC against Candida albicans [2], in the data set on Cryptococcus neoformans and in the data set with Aspergillus fumigatus were 20 µg/mL (≈ 15.2 µM), less than 0.01 µg/mL and greater than 20 µg/mL, respectively. Further, in the data set with Mus musculus [10], the Tail vein toxicity result is “Active”. In the data set on Candida albicans [6], this compound showed an ED50 of less than 4 mg/kg.

`C/C=C1\NC(=O)[C@H]([C@@H](C)O)NC(=O)[C@H](CCN)NC(=O)[C@H](CCCCN)NC(=O)[C@H](CC(=O)N[C@@H](CCCCN)C(=O)OC)NC(=O)[C@@H](CCN)NC(=O)[C@@H](NC(=O)C[C@H](O)CCCCCCCCCCC)COC(=O)[C@H]([C@H](O)CCl)NC(=O)[C@H]([C@H](O)C(=O)O)NC1=O`: the Toxicity result with Mus musculus [1] and with Mus musculus [4] was “Death” in each case. The MIC was 1.25 µg/mL (≈ 0.926 µM) against Candida albicans [2], less than 0.01 µg/mL in the data set with Cryptococcus neoformans and greater than 20 µg/mL in the data set with Aspergillus fumigatus. Also, in the data set on Candida albicans [6], the ED50 is less than 5 mg/kg.

Take `C/C=C1\NC(=O)[C@H]([C@H](C)O)NC(=O)[C@H](CCN)NC(=O)[C@H](CCCCN)NC(=O)[C@H](CC(N)=O)NC(=O)[C@@H](CCN)NC(=O)[C@@H](NC(=O)C[C@H](O)CCCCCCCCCCC)COC(=O)[C@H]([C@H](O)CCl)NC(=O)[C@H]([C@H](O)C(=O)O)NC1=O` ({Tetradecanoyl(3R-OH)}-S[dDab]NK[Dab][aThr][Dhb][Asp(3S-OH)][Thr(4-Cl)]; ester 1-C): the MIC against Candida albicans [2] is 2.5 µg/mL (≈ 2.07 µM); against Cryptococcus neoformans, less than 0.01 µg/mL; against Aspergillus fumigatus it was 10 µg/mL (≈ 8.29 µM). Also, in the data set on Mus musculus [10], the Tail vein toxicity result is “Active”. The same compound returned an ED50 in the data set on Candida albicans [6] of less than 0.8 mg/kg.

`C/C=C1\NC(=O)[C@H]([C@H](C)O)NC(=O)[C@H](CCN)NC(=O)[C@H](CCCCN)NC(=O)[C@H](CC(=O)NCCN(C)C)NC(=O)[C@@H](CCN)NC(=O)[C@@H](NC(=O)C[C@H](O)CCCCCCCCCCC)COC(=O)[C@H]([C@H](O)CCl)NC(=O)[C@H]([C@H](O)C(=O)O)NC1=O` ({Tetradecanoyl(3R-OH)}-S[dDab]D(NHCH2CH2NMe2)K[Dab][aThr][Dhb][Asp(3S-OH)][Thr(4-Cl)]; ester 1-C): the Toxicity entry in the data set on Mus musculus [1], in the data set on Mus musculus [8] and in the data set with Mus musculus [4] was “Death” in each case. Besides, the results for the MIC against Candida albicans [2], in the data set on Cryptococcus neoformans and in the data set on Aspergillus fumigatus were 0.156 µg/mL (≈ 0.122 µM), less than 0.01 µg/mL and 5 µg/mL (≈ 3.91 µM), respectively. Also, the Survival extension in the data set with Mus musculus [3] was 23%. Moreover, the ED50 in the data set with Mus musculus [5] was 2.5 mg/kg; in the data set on Candida albicans [6], less than 5 mg/kg.
